The results in this text go back to ChEMBL document CHEMBL1144977, “Synthesis of pyrimidinopyridine-triazene conjugates targeted to abl tyrosine kinase” (Bioorg Med Chem Lett, 2003).

The subject of one data set is K562. Kind of data set: Cytotoxic effect in K562 cells. Particulars: Homo sapiens.
Data set [1] in a line: Alkylating activity (0.1 mM) was determined at pH 7.4; expressed as OD (540n m)/mM of drug). In kind it is ADME. The note with it: pH 7.4, 100 µM. In outline: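 Alkylation read as OD at 540 nm per mM of drug. Drug at 0.1 mM was pre-incubated with NBP in TRIS buffer pH 7.4 for 2 h at 37 °C, then triethylamine/acetone was added.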
Data set [2] addresses Tyrosine-protein kinase ABL (Homo sapiens, UniProt P00519+P42684). Kind of data set: Inhibition of Abl tyrosine kinase. The data set is classed as protein assay.

Bounds are passed on as bounds.

`Cc1ccc(NC(=O)c2ccc(CN3CCN(C)CC3)cc2)cc1Nc1nccc(-c2cccnc2)n1` [IMATINIB] returned an IC50 in the data set with K562 of 0.11 µM. This counts as sub-micromolar.

`COCCN=NNc1ccc(C(=O)Nc2cccc(Nc3nccc(-c4cccnc4)n3)c2)cc1` had an Alkylating activity in data set [1] of 0.0002. Besides, the IC50 with K562 is 16.2 µM; in data set [2] it was 0.903 µM.

Consider `Nc1ccc(C(=O)Nc2cccc(Nc3nccc(-c4cccnc4)n3)c2)cc1`, for which the IC50 with K562 was 9.88 µM; in data set [2] it was 4.89 µM.

As for `c1cc(N/N=N/CCN2CCOCC2)cc(Nc2nccc(-c3cccnc3)n2)c1`, the IC50 with K562 amounted to 10.1 µM; in data set [2] it was 10 µM.

As for `Cn1nnc2c(C(N)=O)ncn2c1=O` [TEMOZOLOMIDE], in data set [1], the Alkylating activity is 0.0013. Also, the IC50 in the data set with K562 is 156 µM; in data set [2], more than 100 µM.

Take `COCC/N=N/Nc1cccc(Nc2nccc(-c3cccnc3)n2)c1`: the results for the IC50 (in the data set on K562; in data set [2]) were 5.39 µM and 8.6 µM, respectively.

In data set [1], `Cc1ccc(NC(=O)c2ccc(/N=N/N(C)C)cc2)cc1Nc1nccc(-c2cccnc2)n1` showed an Alkylating activity of 0.0002. In addition, the IC50 in the data set on K562 was 2.16 µM; in data set [2], 0.1946 µM.

In data set [1], `Cc1ccc(NC(=O)c2ccc(N=NN(C)CO)cc2)cc1Nc1nccc(-c2cccnc2)n1` showed an Alkylating activity of 0.0015.

For the molecule `Cc1ccc(NC(=O)c2ccc(/N=N/N(C)CCCl)cc2)cc1Nc1nccc(-c2cccnc2)n1`, the Alkylating activity in data set [1] turned out to be 0.00014. In addition, the IC50 in the data set with K562 was 17.4 µM; in data set [2], 0.8496 µM.

`Cc1ccc(NC(=O)c2ccc(N)cc2)cc1Nc1nccc(-c2cccnc2)n1` displayed an Alkylating activity in data set [1] of 0.0002. The values for the IC50 (in the data set with K562; in data set [2]) were 68 µM and more than 10 µM, respectively.

`Nc1cccc(Nc2nccc(-c3cccnc3)n2)c1`: the IC50 is 21.7 µM in the data set with K562 and more than 10 µM in data set [2].
